In ChEMBL document CHEMBL3588846, “Aryl Pyrazoles as Potent Inhibitors of Arginine Methyltransferases: Identification of the First PRMT6 Tool Compound” (ACS Med Chem Lett, 2015):
The source made the active and inactive calls. The rule behind the calls is not given here.

Key:
[1] = molecular target: T1, Protein arginine N-methyltransferase 6 (Homo sapiens, UniProt Q96LA8); assay: Inhibition of FLAG and hexa-histidine tagged full-length human PRMT6 expressed in HEK293F cells pre-incubated for 30 mins before addition of a [3H]SAM and peptide mix; assay type: cell-based
[2] = molecular target: Protein arginine N-methyltransferase 8 (Homo sapiens, UniProt Q9NR22); assay: Inhibition of N-terminal GST tagged full-length human PRMT8 expressed in Escherichia coli (BL21(DE3) pre-incubated for 30 mins before addition of a [3H]SAM and peptide mix
[3] = molecular target: T1, Protein arginine N-methyltransferase 6; assay: Inhibition of his-tagged PRMT6 (unknown origin) expressed in human A375 cells assessed as reduction in H3R2 methylation at 0.01 to 20 uM incubated for 48 hrs by Western blot method; assay type: cell-based, A-375
[4] = molecular target: T2, Protein arginine N-methyltransferase 1 (Homo sapiens, UniProt Q99873); assay: Inhibition of N-terminal GST tagged full-length human PRMT1 expressed in high five insect cells pre-incubated for 30 mins before addition of a [3H]SAM and peptide mix
[5] = tested on: A-375; assay: Effect on PRMT6 expression in human A375 cells transfected with his-tagged PRMT6 at 0.01 to 20 uM incubated for 48 hrs by Western blot method; assay type: functional, cell-based
Procedure, shortened: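 A375 cells were transfected with a PRMT6 expression construct, with empty vector as the control, and PRMT6 was overexpressed for 48 h. Compound exposure also lasted 48 h. PRMT6 protein levels were then checked in the treated cells.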

[6] = molecular target: T2, Protein arginine N-methyltransferase 1; assay: Inhibition of PRMT1 in human A375 cells assessed as effect on monomethyl R*GG motif methylation at 0.01 to 20 uM incubated for 48 hrs by Western blot method; assay type: cell-based, A-375
[7] = Unbound fraction in Sprague-Dawley rat plasma at 1 uM at 37 degC by equilibrium dialysis and LC-MS/MS method; assay type: ADME, cell-free
[8] = Unbound fraction in human plasma at 1 uM at 37 degC by equilibrium dialysis and LC-MS/MS method; assay type: ADME, cell-free
[9] = Permeability of the compound at 10 uM at pH 7.4 by LC-MS/MS based PAMPA method; assay type: physicochemical; conditions: read-out: permeability
[10] = Oral bioavailability in rat; assay type: ADME, organism-based; conditions: in vivo
[11] = Clearance in Sprague-Dawley rat at 1 mg/kg, iv administered as single dose by LC-MS/MS method; assay type: ADME, organism-based; conditions: in vivo
[12] = Volume of distribution at steady state in Sprague-Dawley rat at 1 mg/kg, iv administered as single dose by LC-MS/MS method; assay type: ADME, organism-based; conditions: in vivo, read-out: Vdss
[13] = Terminal half life in Sprague-Dawley rat at 1 mg/kg, iv administered as single dose by LC-MS/MS method; assay type: ADME, organism-based; conditions: in vivo, read-out: beta t1/2 (converted)
[14] = AUC (0 to t) in Sprague-Dawley rat at 1 mg/kg, iv administered as single dose by LC-MS/MS method; assay type: ADME, organism-based; conditions: in vivo
[15] = AUC (0 to infinity) in Sprague-Dawley rat at 1 mg/kg, iv administered as single dose by LC-MS/MS method; assay type: ADME, organism-based; set-up: dose 1 mg/kg, route intravenous, time infinity; conditions: in vivo
[16] = Terminal half life in Sprague-Dawley rat at 5 mg/kg, sc by LC-MS/MS method; assay type: ADME, organism-based; conditions: in vivo, read-out: beta t1/2 (converted)
[17] = Tmax in Sprague-Dawley rat at 5 mg/kg, sc by LC-MS/MS method; assay type: ADME, organism-based; conditions: in vivo
[18] = Cmax in Sprague-Dawley rat at 5 mg/kg, sc by LC-MS/MS method; assay type: ADME, organism-based; set-up: dose 5 mg/kg, route subcutaneous; conditions: in vivo
[19] = AUC (0 to t) in Sprague-Dawley rat at 5 mg/kg, sc by LC-MS/MS method; assay type: ADME, organism-based; conditions: in vivo
[20] = AUC (0 to infinity) in Sprague-Dawley rat at 5 mg/kg, sc by LC-MS/MS method; assay type: ADME, organism-based; set-up: dose 5 mg/kg, route subcutaneous, time infinity; conditions: in vivo
[21] = Bioavailability in Sprague-Dawley rat at 5 mg/kg, sc by LC-MS/MS method; assay type: ADME, organism-based; conditions: in vivo
[22] = tested on: Rattus norvegicus; assay: Time above biochemical PRMT6 IC50 in Sprague-Dawley rat at 5 mg/kg, sc by LC-MS/MS method

T1 sequence (Q96LA8 whole entry): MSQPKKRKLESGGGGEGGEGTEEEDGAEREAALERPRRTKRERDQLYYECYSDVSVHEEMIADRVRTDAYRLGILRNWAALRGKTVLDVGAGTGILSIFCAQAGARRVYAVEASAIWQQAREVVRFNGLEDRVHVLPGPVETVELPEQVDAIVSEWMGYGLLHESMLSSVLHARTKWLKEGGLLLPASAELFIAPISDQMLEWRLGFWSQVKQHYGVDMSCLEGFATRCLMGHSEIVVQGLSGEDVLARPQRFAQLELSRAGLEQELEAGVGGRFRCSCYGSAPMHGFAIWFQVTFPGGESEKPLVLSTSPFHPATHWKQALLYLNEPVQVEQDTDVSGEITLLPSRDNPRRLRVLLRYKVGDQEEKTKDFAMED
Chain of Protein arginine N-methyltransferase 8 (Q9NR22 whole entry): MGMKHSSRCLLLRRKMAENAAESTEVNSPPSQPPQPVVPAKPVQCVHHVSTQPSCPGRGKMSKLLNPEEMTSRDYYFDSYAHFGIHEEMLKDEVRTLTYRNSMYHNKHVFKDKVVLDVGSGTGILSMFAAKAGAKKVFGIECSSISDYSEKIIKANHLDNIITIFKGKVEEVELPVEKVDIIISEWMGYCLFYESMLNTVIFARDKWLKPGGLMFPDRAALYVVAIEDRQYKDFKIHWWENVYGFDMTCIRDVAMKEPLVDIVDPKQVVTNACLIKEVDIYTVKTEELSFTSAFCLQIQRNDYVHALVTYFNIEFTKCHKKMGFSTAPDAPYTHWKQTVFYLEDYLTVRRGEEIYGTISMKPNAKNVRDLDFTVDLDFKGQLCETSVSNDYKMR
T2 sequence (Q99873 whole entry): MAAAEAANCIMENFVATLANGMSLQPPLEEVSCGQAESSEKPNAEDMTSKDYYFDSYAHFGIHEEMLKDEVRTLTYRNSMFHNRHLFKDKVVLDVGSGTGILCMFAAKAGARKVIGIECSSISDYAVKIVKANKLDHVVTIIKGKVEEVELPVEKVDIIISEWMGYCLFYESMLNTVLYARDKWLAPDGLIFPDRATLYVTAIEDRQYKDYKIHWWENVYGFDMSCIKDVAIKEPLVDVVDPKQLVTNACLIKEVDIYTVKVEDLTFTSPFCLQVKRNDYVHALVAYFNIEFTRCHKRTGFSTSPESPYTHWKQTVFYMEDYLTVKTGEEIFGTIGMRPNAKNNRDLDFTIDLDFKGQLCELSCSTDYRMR

In the case of `CNCCN(C)Cc1c[nH]nc1-c1ccc(Oc2cccc(C(=O)N(C)C)c2)cc1`, the IC50 [1] is reported as 3 nM and the IC50 [2] is reported as 179 nM.
`CNCCN(C)Cc1cn[nH]c1-c1ccc(OC(C)C)c(Cl)c1` showed an IC50 [1] of 10 nM.
For `CNCCN(C)Cc1n[nH]cc1-c1ccc(Oc2ccccc2C(=O)NC)cc1`, the IC50 [1] was 5 nM and the IC50 [2] was 65 nM.
`CC(C)Oc1ccc(-c2[nH]ncc2CN(C)CCN)cc1Cl` showed an IC50 [1] of 8 nM.
In the case of `CNCCN(C)Cc1n[nH]cc1-c1ccc(Oc2cccc(C(=O)N(C)C)c2)cc1`, the IC50 [1] is reported as 2 nM and the IC50 [2] is reported as 347 nM.
`CNCCN(C)Cc1c[nH]nc1-c1cc(OC(CO)CC(C)C)cc(C(F)(F)F)c1` (stereo not drawn) showed an IC50 [3] greater than 20000 nM.
With `CNCCN(C)Cc1c[nH]nc1-c1cc(OCCC2CCCCC2)cc(C(F)(F)F)c1` the IC50 [1] was 461 nM and the IC50 [2] was 21 nM.
`CNCCN(C)Cc1c[nH]nc1-c1cc(OCCc2ccccc2)cc(C(F)(F)F)c1` showed an IC50 [1] of 327 nM and an IC50 [2] of 23 nM.
Work on `CNCCN(C)Cc1c[nH]nc1-c1ccc(OC(C)C)cc1` yielded an IC50 [1] of 11 nM.
With `CN(CCN)Cc1c[nH]nc1-c1ccc(OCCCN2CCOCC2)cc1` the IC50 [1] was 13 nM.
Compound `CCOc1ccc(-c2[nH]ncc2CN(C)CCNC)cc1` has an IC50 [1] of 25 nM.
Compound `CC(C)Oc1c(Cl)cc(-c2c[nH]nc2CN(C)CCN)cc1C(F)(F)F` has an IC50 [1] of 320 nM and an IC50 [2] of 70 nM.
`CNCCN(C)Cc1cn[nH]c1-c1ccc(OC(CO)C(C)C)cc1` (stereo not drawn) gave an IC50 [4] of 27 nM.
With `CNCCN(C)Cc1c[nH]nc1-c1ccc(O[C@H]2C[C@H](OCCC3CCOCC3)C2)cc1` the Activity [5] was “inactive”, the IC50 [3] was 637 nM and the IC50 [6] was 7100 nM. The fraction unbound at 1 µM [7] was 0.51, the fraction unbound at 1 µM [8] was 0.52 and the Papp at 10 µM [9] was 0.1 ×10⁻⁶ cm/s. It also gave a bioavailability [10] of less than 5%, a clearance [11] of 19.7 mL/min/kg and a Vd [12] of 11.1 L/kg. It also gave a half-life [13] of 8.54 h, an AUC(0-t) [14] of 745 ng·h/mL and an AUC(0-inf) [15] of 846 ng·h/mL. The half-life [16] was 9.19 h, the Tmax [17] was 0.444 h and the Cmax [18] was 844 ng/mL. It also gave an AUC(0-t) [19] of 2460 ng·h/mL, an AUC(0-inf) [20] of 2780 ng·h/mL and a bioavailability [21] of 65.6%. It also gave a Time [22] greater than 12 h.
